Measurements: ChEMBL document CHEMBL5042517, “Discovery, X-ray Crystallography, and Anti-inflammatory Activity of Bromodomain-containing Protein 4 (BRD4) BD1 Inhibitors Targeting a Distinct New Binding Site” (J Med Chem, 2022)
The source made the active and inactive calls. The calls are words filed in the database; no cut-off is given here.

How the values were obtained:
[1] = target: T1, Bromodomain-containing protein 4 (Homo sapiens, UniProt O60885)
[2] = target: T1, Bromodomain-containing protein 4; assay: Binding affinity to wild type human BRD4 BD2 (349 to 461 residues) expressed in bacterial competent cells assessed as increase in thermal stability by thermal shift assay
[3] = test system: Bromodomain-containing protein 4 (Homo sapiens), O60885 [E151A]
[4] = test system: Mus musculus; assay: Antiinflammatory activity in C57BL/6 mouse model of poly(I:C)-induced acute airway inflammation assessed as decrease in neutrophils level in BALF at 10 mg/kg, po administered 1 day prior to poly(I:C) stimulation; assay type: functional, organism-based
[5] = target: CREB-binding protein (Homo sapiens, UniProt Q92793); assay: Binding affinity CBP (unknown origin) incubated for 1 hr by TR-FRET assay
CREB-binding protein, sequence (Q92793 whole entry): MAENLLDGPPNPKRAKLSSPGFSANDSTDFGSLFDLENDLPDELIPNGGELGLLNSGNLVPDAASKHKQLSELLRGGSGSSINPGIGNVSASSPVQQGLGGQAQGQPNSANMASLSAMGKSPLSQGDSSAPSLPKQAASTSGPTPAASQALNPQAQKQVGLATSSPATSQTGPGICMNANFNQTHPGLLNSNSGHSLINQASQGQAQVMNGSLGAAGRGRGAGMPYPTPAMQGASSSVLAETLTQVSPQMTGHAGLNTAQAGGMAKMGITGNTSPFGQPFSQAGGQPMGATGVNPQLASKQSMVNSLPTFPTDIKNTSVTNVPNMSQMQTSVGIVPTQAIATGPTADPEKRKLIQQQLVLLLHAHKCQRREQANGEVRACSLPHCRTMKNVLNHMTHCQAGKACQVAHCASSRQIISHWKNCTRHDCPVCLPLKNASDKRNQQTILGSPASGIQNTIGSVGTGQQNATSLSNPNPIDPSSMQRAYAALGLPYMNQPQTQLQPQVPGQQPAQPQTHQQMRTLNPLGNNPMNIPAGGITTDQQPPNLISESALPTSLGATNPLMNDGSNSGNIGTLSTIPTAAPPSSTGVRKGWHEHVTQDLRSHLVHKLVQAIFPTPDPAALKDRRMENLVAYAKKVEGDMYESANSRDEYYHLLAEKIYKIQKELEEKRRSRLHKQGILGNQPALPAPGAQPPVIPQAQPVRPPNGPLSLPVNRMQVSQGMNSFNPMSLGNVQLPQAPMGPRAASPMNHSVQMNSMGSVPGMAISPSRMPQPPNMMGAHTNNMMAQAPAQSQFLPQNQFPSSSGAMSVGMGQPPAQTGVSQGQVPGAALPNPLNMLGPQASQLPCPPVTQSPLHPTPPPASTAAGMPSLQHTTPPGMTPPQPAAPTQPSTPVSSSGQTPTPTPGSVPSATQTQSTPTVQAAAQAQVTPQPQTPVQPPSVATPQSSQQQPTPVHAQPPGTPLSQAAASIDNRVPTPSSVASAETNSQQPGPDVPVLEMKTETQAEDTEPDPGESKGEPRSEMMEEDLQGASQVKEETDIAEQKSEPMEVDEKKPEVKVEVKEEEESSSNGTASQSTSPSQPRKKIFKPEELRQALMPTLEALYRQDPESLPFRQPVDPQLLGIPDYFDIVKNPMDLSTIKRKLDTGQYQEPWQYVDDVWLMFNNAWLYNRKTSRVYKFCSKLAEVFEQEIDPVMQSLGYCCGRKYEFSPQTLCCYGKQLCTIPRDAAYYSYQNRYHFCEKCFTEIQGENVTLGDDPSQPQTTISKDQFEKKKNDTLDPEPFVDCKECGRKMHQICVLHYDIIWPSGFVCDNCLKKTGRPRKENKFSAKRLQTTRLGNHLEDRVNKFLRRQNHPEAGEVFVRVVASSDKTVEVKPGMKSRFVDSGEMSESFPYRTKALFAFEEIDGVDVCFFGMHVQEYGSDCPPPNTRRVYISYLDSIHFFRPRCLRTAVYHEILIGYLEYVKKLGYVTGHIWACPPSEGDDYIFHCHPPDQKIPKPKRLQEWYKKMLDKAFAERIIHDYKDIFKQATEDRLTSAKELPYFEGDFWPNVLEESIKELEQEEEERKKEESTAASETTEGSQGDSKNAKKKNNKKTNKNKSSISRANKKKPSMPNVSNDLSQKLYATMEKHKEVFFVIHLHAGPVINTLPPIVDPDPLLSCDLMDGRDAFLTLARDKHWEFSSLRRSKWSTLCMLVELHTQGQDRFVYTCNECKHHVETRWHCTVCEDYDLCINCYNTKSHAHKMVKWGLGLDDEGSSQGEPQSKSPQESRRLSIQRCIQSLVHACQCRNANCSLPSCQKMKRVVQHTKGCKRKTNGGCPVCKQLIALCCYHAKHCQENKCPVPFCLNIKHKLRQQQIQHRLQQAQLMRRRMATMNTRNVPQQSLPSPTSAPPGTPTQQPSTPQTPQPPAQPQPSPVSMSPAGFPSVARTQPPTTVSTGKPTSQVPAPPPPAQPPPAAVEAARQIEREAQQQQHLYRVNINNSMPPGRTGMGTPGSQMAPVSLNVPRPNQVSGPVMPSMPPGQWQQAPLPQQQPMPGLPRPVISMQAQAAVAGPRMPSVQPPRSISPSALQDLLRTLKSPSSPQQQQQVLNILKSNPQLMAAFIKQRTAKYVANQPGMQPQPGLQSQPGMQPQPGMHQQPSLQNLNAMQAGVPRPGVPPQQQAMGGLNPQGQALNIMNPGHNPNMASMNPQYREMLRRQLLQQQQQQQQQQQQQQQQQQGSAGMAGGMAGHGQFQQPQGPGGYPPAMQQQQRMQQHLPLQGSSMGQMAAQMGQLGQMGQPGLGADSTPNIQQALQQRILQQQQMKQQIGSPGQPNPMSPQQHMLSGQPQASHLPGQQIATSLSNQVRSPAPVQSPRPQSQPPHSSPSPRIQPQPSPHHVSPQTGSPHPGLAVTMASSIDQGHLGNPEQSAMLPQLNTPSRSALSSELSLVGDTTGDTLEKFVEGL

[6] = test system: Mus musculus; assay: Antiinflammatory activity in C57BL/6 mouse model of poly(I:C)-induced acute airway inflammation assessed as decrease in KC level in BALF at 10 mg/kg, po administered 1 day prior to poly(I:C) stimulation; assay type: functional, organism-based
[7] = test system: Bromodomain-containing protein 4 (Homo sapiens), O60885 [E151A]; remark: listed apart in the source
[8] = target: Bromodomain testis-specific protein (Homo sapiens, UniProt Q58F21); assay: Binding affinity BRDT BD2 (unknown origin) incubated for 1 hr by TR-FRET assay
[9] = Antiinflammatory activity in human SAEC assessed as inhibition of Poly(I:C) induced IL-6 expression pretreated for 24 hrs followed by Poly(I:C) addition for 4 hrs by qRT-PCR analysis; assay type: functional, cell-based
Procedure, shortened: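 Poly(I:C) 10 μg/mL then added for 4 h. CIG5 or IL-6 mRNA measured by qRT-PCR (ΔΔCt, PPIA normalized). IC50 from a four-parameter fit, mean ± SD of three independent runs.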

[10] = target: T1, Bromodomain-containing protein 4; remark: listed apart in the source
[11] = test system: Bromodomain-containing protein 4 (Homo sapiens), O60885 [E151A]; remark: listed apart in the source
[12] = test system: Mus musculus; assay: Antiinflammatory activity in C57BL/6 mouse model of poly(I:C)-induced acute airway inflammation assessed as decrease in CIG5 gene expression in lung tissue at 10 mg/kg, po administered 1 day prior to poly(I:C) stimulation; assay type: functional, organism-based
[13] = target: T1, Bromodomain-containing protein 4; remark: listed apart in the source
[14] = target: Bromodomain-containing protein 2 (Homo sapiens, UniProt P25440); assay: Binding affinity BRD2 BD1 (unknown origin) incubated for 1 hr by TR-FRET assay
Bromodomain-containing protein 2, sequence (P25440 whole entry): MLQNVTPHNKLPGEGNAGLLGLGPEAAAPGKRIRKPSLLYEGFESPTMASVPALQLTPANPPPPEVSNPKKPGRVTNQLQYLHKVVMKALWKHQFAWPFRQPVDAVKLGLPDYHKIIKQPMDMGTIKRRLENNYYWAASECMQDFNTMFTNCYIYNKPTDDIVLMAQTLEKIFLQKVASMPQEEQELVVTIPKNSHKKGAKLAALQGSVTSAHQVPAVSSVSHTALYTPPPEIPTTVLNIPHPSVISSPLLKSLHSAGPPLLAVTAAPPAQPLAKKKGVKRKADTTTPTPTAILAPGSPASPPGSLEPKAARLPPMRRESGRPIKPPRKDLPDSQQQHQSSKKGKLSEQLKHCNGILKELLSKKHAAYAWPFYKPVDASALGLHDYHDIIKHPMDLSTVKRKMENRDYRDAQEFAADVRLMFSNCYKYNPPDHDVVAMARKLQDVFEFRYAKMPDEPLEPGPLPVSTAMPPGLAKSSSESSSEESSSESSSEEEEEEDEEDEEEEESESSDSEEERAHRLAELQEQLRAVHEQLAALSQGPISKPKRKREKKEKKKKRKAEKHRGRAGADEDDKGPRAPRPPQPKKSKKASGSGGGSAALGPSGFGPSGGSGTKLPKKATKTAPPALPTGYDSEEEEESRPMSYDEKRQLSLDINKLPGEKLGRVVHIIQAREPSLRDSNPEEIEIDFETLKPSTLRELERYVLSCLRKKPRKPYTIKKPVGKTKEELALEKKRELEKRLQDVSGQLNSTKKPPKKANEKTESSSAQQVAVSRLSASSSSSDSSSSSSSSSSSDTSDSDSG
Procedure, shortened: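 Commercial TR-FRET kit with recombinant BRD2 bromodomain. Inhibitor at 0.01 nM–100 μM, 1 h at room temperature. Excitation 340 nm; 670/620 nm emission ratio read with 100 μs delay. IC50 from a four-parameter fit, mean of three runs.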

[15] = test system: SAEC; assay: Antiinflammatory activity in human SAEC assessed as decrease in H3K122Ac accumulation by immunofluorescence analysis; assay type: functional, cell-based
Procedure, shortened: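 Immortalized human small airway epithelial cells stimulated with poly(I:C) at 10 μg/mL. H3K122Ac detected by immunofluorescence and quantified as fold change in total fluorescence intensity.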

[16] = Half life in rat at 20 mg/kg, po; assay type: ADME, organism-based; details: in vivo
[17] = test system: Mus musculus; assay: Antiinflammatory activity in C57BL/6 mouse model of poly(I:C)-induced acute airway inflammation assessed as decrease in H3K122Ac accumulation in lung tissue at 10 mg/kg, po administered 1 day prior to poly(I:C) stimulation by immunofluorescence analysis; assay type: functional, organism-based
Procedure, shortened: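 Same mouse model: 10 mg/kg po one day before, plus a second dose with intranasal poly(I:C) (300 μg). Lungs collected one day later. H3K122Ac detected by immunofluorescence on paraffin lung sections and quantified as fold change in total fluorescence intensity.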

[18] = test system: Mus musculus; assay: Antiinflammatory activity in C57BL/6 mouse model of poly(I:C)-induced acute airway inflammation assessed as decrease in ISG54 gene expression in lung tissue at 10 mg/kg, po administered 1 day prior to poly(I:C) stimulation; assay type: functional, organism-based

ΔTm [1]: 15.5 °C
Activity [2]: inactive
ΔTm [3]: 0.7 °C
IC50 [5]: > 10000 nM
ΔTm [7]: 0.5 °C
IC50 [8]: 1900 nM
IC50 [9]: 370 nM
ΔTm [10]: 0.6 °C
ΔTm [11]: 0.5 °C
ΔTm [13]: 0.9 °C
IC50 [14]: 835 nM
half-life [16]: 3.7 h
Compound: O=C(Nc1ccc(C(F)(F)F)cc1)Nc1ccc(S(=O)(=O)N2CCC[C@H]2CN2CCOCC2)cc1
Activity [4]: Active
Activity [6]: inactive
Activity [12]: inactive
Activity [15]: Active
Activity [17]: Active
Activity [18]: Active
